Toxicity and Activity data for one compound are collected here from ChEMBL document CHEMBL1138683 (J Med Chem, 2004).

A short description of data set [1]: Anti convulsant activity administered intra peritoneally to mouse for toxicity at 4 hr with dose of 100 mg/kg; 1/4= No of animals exhibiting toxicity /No of animals tested. Format: organism-based. Also noted: dose 100 mg/kg. Conditions: in vivo, ip.
Data set [2] is described as follows: Anti convulsant activity administered intra peritoneally to mouse for toxicity at 4 hr with dose of 300 mg/kg; 0/2= No of animals exhibiting toxicity /No of animals tested. Conditions: in vivo, ip. On the set-up: dose 300 mg/kg. Format: organism-based.
A short description of data set [3]: Anticonvulsant activity after oral administration of 100 mg/kg dose after 30 min in rats; ++ means 50% of the animals protected. On the set-up: dose 100 mg/kg, route oral. Conditions: rat, in vivo, 0.5 h. Format: organism-based. Put shortly: (§1)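 Oral dosing of rats at a single dose, compound dissolved or suspended in 0.5% methylcellulose. Protection in the MES or scMet test checked 15 min, 30 min, 1 h, 2 h and 4 h after dosing. Scored as 25/50/75/100% of animals protected (+ to ++++), – for none.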

A short description of data set [4]: Toxicity after oral administration of 100 mg/kg dose in rats; + means 25% of the animals exhibit toxicity. The data set is classed as organism-based. On the set-up: dose 100 mg/kg, route oral. Particulars: rat, in vivo. In a few lines:
(§2)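 Rats dosed orally with compound dissolved or suspended in 0.5% methylcellulose (0.04 mL per 10 g body weight). Anticonvulsant protection (MES or scMet) and toxicity scored at 15 min, 30 min, 1 h, 2 h and 4 h after dosing. Graded in steps of 25% of animals protected or showing toxicity.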

Data set [5] in a line: Anti convulsant activity administered intra peritoneally to mouse for toxicity at 4 hr with dose of 30 mg/kg; 0/2= No of animals exhibiting toxicity /No of animals tested. Also noted: dose 30 mg/kg. Format: organism-based. Conditions: in vivo, ip.
A short description of data set [6]: Anti convulsant activity administered intra peritoneally to mouse for toxicity at 0.5 hr with dose of 30 mg/kg; 0/4= No of animals exhibiting toxicity /No of animals tested. Particulars: in vivo, ip. Format: organism-based. On the set-up: dose 30 mg/kg.
A short description of data set [7]: Anti convulsant activity administered intra peritoneally to mouse for toxicity at 0.5 hr with dose of 100 mg/kg; 7/8= No of animals exhibiting toxicity /No of animals tested. The data set is classed as organism-based. Also noted: dose 100 mg/kg. Particulars: in vivo, ip.
Data set [8] can be described thus: Anti convulsant activity administered intra peritoneally to mouse for toxicity at 0.5 hr with dose of 300 mg/kg; 4/4= No of animals exhibiting toxicity /No of animals tested. Format: organism-based. Conditions: in vivo, ip. Also noted: dose 300 mg/kg.
In data set [9] the test system is Mus musculus. Description: Anti convulsant activity administered intra peritoneally to mouse at maximal electroshock test at 4 hr after the drug administered with dose of 30 mg/kg; 0/1= No of animals protected /No of animals tested. The data set is classed as functional.
The subject of data set [10] is Mus musculus. The data set is described as follows: Anti convulsant activity administered intra peritoneally to mouse at maximal electroshock test at 4 hr after the drug administered with dose of 100 mg/kg; 0/3= No of animals protected /No of animals tested. Format: functional.
The test system of data set [11] is Mus musculus. The data set is described as follows: Anti convulsant activity administered intra peritoneally to mouse at maximal electroshock test at 4 hr after the drug administered with dose of 300 mg/kg; 0/1= No of animals protected /No of animals tested. The data set is classed as functional. A general note: In the maximal electroshock model the usual endpoint is tonic extension of the hind limbs.

Data set [12] deals with Mus musculus. The data set is described as follows: Anti convulsant activity administered intra peritoneally to mouse at maximal electroshock test at 0.5 h after the drug administered with dose of 30 mg/kg; 0/1= No of animals protected /No of animals tested. Format: functional.
Data set [13] deals with Mus musculus. The data set is described as follows: Anti convulsant activity administered intra peritoneally to mouse for subcutaneous metrazol test at 4 hr after the drug administered with dose of 30 mg/kg; 0/1= No of animals protected /No of animals tested. The data set is classed as functional. Conditions: route intraperitoneal.
Data set [14] concerns Mus musculus. Description: Anti convulsant activity administered intra peritoneally to mouse at maximal electroshock test at 0.5 hr after the drug administered with dose of 100 mg/kg; 0/3= No of animals protected /No of animals tested. Format: functional.
The test system of data set [15] is Mus musculus. The data set is described as follows: Anti convulsant activity administered intra peritoneally to mouse at maximal electroshock test at 0.5 h after the drug administered with dose of 300 mg/kg; 0/1= No of animals protected /No of animals tested. The data set is classed as functional.
Data set [16] concerns Mus musculus. The data set is described as follows: Anti convulsant activity administered intra peritoneally to mouse for subcutaneous metrazol test at 4 hr after the drug administered with dose of 100 mg/kg; 0/1= No of animals protected /No of animals tested. Format: functional.
Data set [17] has as its system Rattus norvegicus. The data set is described as follows: Anticonvulsant activity after oral administration of 100 mg/kg dose after 1 hr in rats; + means 25% of the animals protected. Format: functional, organism-based. On the set-up: dose 100 mg/kg. In a few lines:
as §1

Data set [18] relates to Rattus norvegicus. The data set is described as follows: Anticonvulsant activity after oral administration of 100 mg/kg dose after 4 hr in rats; +means 25% of the animals protected. On the set-up: dose 100 mg/kg. The data set is classed as functional, organism-based. Put shortly: as §1
Data set [19] concerns Mus musculus. The data set is described as follows: Anti convulsant activity administered intra peritoneally to mouse for subcutaneous metrazol test at 4 hr with dose of 300 mg/kg; 0/1= No of animals protected /No of animals tested. The data set is classed as functional.
Data set [20] has as its system Mus musculus. Description: Anti convulsant activity administered intra peritoneally to mouse for subcutaneous metrazol test at 0.5 hr with dose of 30 mg/kg; 0/1= No of animals protected /No of animals tested. The data set is classed as functional.
In data set [21] the test system is Mus musculus. The data set is described as follows: Anti convulsant activity administered intra peritoneally to mouse for subcutaneous metrazol test at 0.5 hr with dose of 100 mg/kg; 0/1= No of animals protected /No of animals tested. Format: functional.
Data set [22] relates to Mus musculus. Description: Anti convulsant activity administered intra peritoneally to mouse for subcutaneous metrazol test at 0.5 h with dose of 300 mg/kg; 0/1= No of animals protected /No of animals tested. The data set is classed as functional.
Data set [23] has as its system Rattus norvegicus. The data set is described as follows: Toxicity after oral administration of 100 mg/kg dose in rats; + means 25% of the […]. The data set is classed as functional, organism-based. Also noted: dose 100 mg/kg. Put shortly:
as §2

Take `CCN(CCO)C(=O)C1C(C)(C)C1(C)C`: the Toxicity in data set [1] was 1; in data set [2] it was 0; in data set [4], 25% of the animals exhibit toxicity; in [5] it was 0; in data set [6], 0; in data set [7], 7. In addition, the figures for the Toxicity (in data set [8]; in the data set with Rattus norvegicus [23]) were 4 and 25% of the animals exhibit toxicity, respectively. Moreover, the Activity is listed as 25% of the animals protected in [3]; 0 in the data set on Mus musculus [9]; 0 with Mus musculus [10]; 0 with Mus musculus [11]; 0 with Mus musculus [12]; 0 in the data set on Mus musculus [13]. In addition, the Activity with Mus musculus [14] was 0; with Mus musculus [15] it was 0; in the data set on Mus musculus [16] it was 0; with Rattus norvegicus [17] it was 25% of the animals protected; with Rattus norvegicus [18], 25% of the animals protected; with Mus musculus [19], 0. Besides, the Activity with Mus musculus [20], in the data set on Mus musculus [21] and in the data set on Mus musculus [22] was 0 in each case.
